Screening data deposited in PubChem by several laboratories.
Shown are actives, neighbours in structure and some others; about 11% of the full set was active somewhere.
M1 ag: M1 muscarinic receptor agonism; CHO-M1 cells, Fluo-4 calcium fluorescence, agonist mode; active compounds read high; B-score at 10 µM; 3% of 64,000 active;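 active means fluorescence rise, raw or as B-score row- and column-corrected plate score, outside the 99.7% band of its plate's samples, either direction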
TNAP act DEA: human TNAP activation, intermediate phosphate acceptor | 64,000 tested, under 10 active | AID 813 | activation factor at 20 µM | purified TNAP, CDP-star luminescence, 100 mM DEA, 30 min; active compounds read high; scale: 0 levamisole-inhibited, 1 vehicle-only enzyme | P05186;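 active means activation factor of at least 2 at 20 µM, relative to controls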
Target sequence (P05186 whole entry, looked up): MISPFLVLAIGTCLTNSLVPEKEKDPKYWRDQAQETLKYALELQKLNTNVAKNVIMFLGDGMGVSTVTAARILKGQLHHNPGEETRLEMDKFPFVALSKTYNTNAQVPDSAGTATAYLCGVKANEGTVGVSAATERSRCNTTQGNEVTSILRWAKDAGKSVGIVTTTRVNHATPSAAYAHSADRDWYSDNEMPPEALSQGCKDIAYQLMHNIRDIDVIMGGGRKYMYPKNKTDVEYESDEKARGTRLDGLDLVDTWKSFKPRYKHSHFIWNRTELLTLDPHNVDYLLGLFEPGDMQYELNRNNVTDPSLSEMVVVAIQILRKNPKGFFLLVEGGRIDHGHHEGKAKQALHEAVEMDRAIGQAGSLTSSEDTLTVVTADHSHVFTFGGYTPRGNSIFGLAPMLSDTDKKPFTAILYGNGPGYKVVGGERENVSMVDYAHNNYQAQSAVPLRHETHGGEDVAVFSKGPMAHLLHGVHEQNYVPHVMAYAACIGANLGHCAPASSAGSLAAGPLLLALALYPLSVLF
S1P3 ag: S1P3 (human) receptor agonism | Q99500 | S1P3 NFAT-BLA reporter cells, FRET ratio; relative to 1 µM S1P, basal subtracted | activation, % at 4.5 µM | 0.1% of 60,000 active | AID 373;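 active means activation above the screen-wide mean plus 3 SD, cut at about 4.5% in these data, passing the limit was not always enough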
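Benchmarks: high control 1 µM S1P / System: stable CHO line with human S1P3, Gα16, NFAT-BLA reporter / Dosing: single compound concentration, 4.5 µM final / Timing: 4 h compound at 37 °C, 2 h substrate at RT / Measured by: FRET β-lactamase substrate fluorescence, excitation 405 nm, 460/535 nm emission ratio, background-subtracted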
M1 antagonist: blocks the rat M1 muscarinic receptor response to acetylcholine | CHO-M1 cells, Fluo-4 calcium, ACh EC80 antagonist mode; active compounds read low | B-score at 10 µM | 3.4% of 64,000 active | AID 628;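 active means calcium fluorescence response, raw or row-and-column corrected B-score, differing from the plate sample mean either way at a set confidence level, mostly lower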
S1P1 ag-PAM: agonists and agonism potentiators of human S1P1 receptor. P21453. S1P1 CRE-bla cells, forskolin, beta-lactamase FRET, potentiator mode; S1P1 agonist co-added at EC20, 2 nM; 100% = saturating reference agonist, 0% = basal. activation, % at 9.5 µM. 0.57% of 56,000 active;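 active means activation above a cutoff set at the mean activation of all tested compounds plus 3 SD, cut at about 54% in these data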;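 further: forskolin at 4 µM as EC80 and the EC20 agonist is SEW2871; 100% = SEW2871 at its EC100 plus forskolin at EC80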
D1 allo mod: D1 dopamine receptor (human) allosteric modulation; HEK293 D1, CRE-luciferase, dopamine EC30 potentiation; actives deviate in either direction; AID 641; B-score at 10 µM; 5.9% of 58,000 active; P21728;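 active means luminescence count or its row- and column-corrected plate score outside the 99.7% band of the plate's sample wells, on either side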
M1 antag conf: confirmation of rat M1 muscarinic receptor antagonists. shares compounds with M1 antagonist. CHO-M1 cells, Fluo-4 calcium, ACh EC80 antagonism; active compounds read low. calcium response (max-min fluorescence) at 10 µM. 43% of 1,700 active. AID 677;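 active means calcium response below the same-plate mean of wells given acetylcholine alone at its 80%-effect dose, minus 3 SD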;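 further: raw fluorescence intensity difference in arbitrary instrument units and not normalized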
mGluR4 antag: mGluR4 (human) activity, M1 antagonist secondary assay; shares compounds with M1 antagonist; CHO-mGluR4 calcium flux, Fluo-4 fluorescence, glutamate EC80; active compounds read low; fluorescence response (max-min) at 10 µM; 0.9% of 1,700 active; AID 678;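 active means fluorescence response below the plate's average for near-maximal glutamate wells, less 3 SD of those wells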;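 further: raw unnormalized fluorescence span taken in the window right after glutamate addition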
Starred values were filed as active, the others as inactive; / = no result shown.

SMILES	M1 ag	TNAP act DEA	S1P3 ag	M1 antagonist	S1P1 ag-PAM	D1 allo mod	M1 antag conf	mGluR4 antag
COC(=O)C(C(=O)N1CCN(C)CC1)C1CCCCCC1 (stereo not given)	-0.411	1	0.0	-3.27*	1.7	0.656	527	228
COc1ccc(C2NC(=O)NC(O)(C(F)(F)F)C2C(=O)c2ccc(C)cc2)cc1 (stereo not given)	-0.106	0.8	-0.9	-6.3*	/	-0.143	92.6*	241
COC(=O)CN(C#N)c1nc(SC)nc(N(C)C)n1	-0.723	0.9	-1.1	1.57	2.2	-0.258	/	/
CCOC(=O)c1sc2nc(NC(=O)C3CC3)sc2c1C	1.86	0.9	0.7	1.28	-13.4	0.763	/	/
O=c1oc(-c2ccco2)nc2ccccc12	0.241	0.9	-0.6	0.0461	-22.1	0.286	/	/
COc1ccc(OCC(=O)Nc2ccc(C)cc2)cc1	-1	0.9	-0.5	-13.8*	-15.2	-0.553	516	216
CCOC(=O)C(CCC#N)(CCC#N)C(=O)OCC	-0.486	0.9	-1.2	-0.364	/	0.755	/	/
O=C1NCCCc2nc(Oc3ccccc3)sc21	-0.51	0.9	-1.2	-3.27*	-15.1	0.114	623	228
O=C(Nc1ccc(Cl)cc1)N1CCN(c2ccc3nnc(-c4ccc(F)cc4)n3n2)CC1	0.728	0.9	0.2	-4.37*	-28.3	0.562	386*	258
O=C(Nc1ccc(S(=O)(=O)N2CCCc3ccccc32)cc1)C1CCCO1 (stereo not given)	0.358	0.9	-1.3	-9.71*	6.7	0.308	29*	208
COC(=O)c1ccccc1NC(=O)CN1CCN(C23CC4CC(CC(C4)C2)C3)CC1	-0.0402	0.9	-1.4	-10.7*	-3.2	-0.434	393*	229
Cn1cc(C(=O)NCCN2CCN(c3ccccc3F)CC2)c2c3ccccc3n(C)c2c1=O	-0.164	1	-1.8	-4.33*	-14.0	-2.05	453	161
Cc1ccc(C(C(=O)NC2CCCC2)N(Cc2cccnc2)C(=O)c2snc(C(N)=O)c2N)o1 (stereo not given)	-0.0278	1	-0.6	-0.32*	-18.7	0.00148	600	221
CCc1ccc(-c2nc(CN3CCC(C(=O)N4CCN(c5ccccc5)CC4)CC3)c(C)o2)cc1	0.723	1	-1.5	-2.93*	21.5	1.38	486*	255
Cc1cc(O)c(-c2cc(C(=O)NCc3ccc4c(c3)OCO4)[nH]n2)cc1C	1.45	1.1	0.1	-0.0808	-12.4	-0.205	/	/
O=C(CN1C(=O)NC2(CCCc3ccccc32)C1=O)N1CCN(C(=O)c2ccco2)CC1 (stereo not given)	0.378	1	-0.3	-0.0664	3.3	0.0374	/	/
O=C(CN1CCC(n2nnc3cc(F)ccc32)CC1)NC1CCCCC1	-0.638	0.9	-0.3	-3.68*	-0.7	-0.547	604	243
COc1cccc(-c2nn(C)c3sc(C(=O)NCc4ccco4)cc23)c1	0.0345	0.8	-0.3	-1.13	-40.8	0.701	/	/
CC1=CCC(C(=O)O)C(C(=O)O)C1 (stereo not given)	-2.53e-05	0.9	/	0.291	/	0.543	/	/
Cc1ccc2c(c1)NC(=O)C(CC(=O)NCCCN1CCN(c3cc(Cl)ccc3C)CC1)O2 (stereo not given)	-0.798	0.9	-0.2	-2.1*	12.2	-2.58*	332*	254
CC1CCCCC1NC(=O)Cn1ncc2ccccc21 (stereo not given)	0.0126	0.8	0.9	-0.0423	-14.0	0.0453	/	/
Cc1ccc2c(c1)NC(=O)C(CC(=O)NCCCN1CCCCC1)O2 (stereo not given)	0.364	0.9	0.5	-0.176	-11.4	0.339	/	/
CC1(C)CN=C(NC2CCCCC2)S1	0.414	0.9	-0.4	-4.76*	-27.5	0.172	459*	236
O=C(Cc1ccc(-n2cccc2)cc1)N1CCc2ccccc21	-0.28	0.9	-0.2	-0.0132	3.1	0.0572	/	/
COc1ccc(N2C(=O)CCC(C(=O)N3CCOCC3)C2c2ccc(F)cc2)cc1 (stereo not given)	0.464	1	/	-3.11*	/	/	542	227
